In the RNAGym collection of RNA variant scans (doi:10.1126/science.aae0568):
This sample holds only a part of the variants without activity.

B1: tRNA (parent)
chain: GUUCCGUUGGCGUAAUGGUAACGCGUCUCCCUCCUAAGGAGAAGACUGCGGGUUCGAGUCCCGUACGGAACG

Variants of: B1
Test: yeast fitness relative to wild type (ratio to wild type); higher = fitter; tRNA-Arg(CCU), competitive growth, 37 C, YPD
Procedure, shortened: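 Start and end populations of a pooled competition were compared by 100-nucleotide paired-end sequencing of gene amplicons. The Saccharomyces cerevisiae strains carried tRNA-Arg(CCU) gene variants at the native genomic locus, synthesised with a 3% per-site mutation rate at 69 sites, and competed in YPD at 37°C for 24 hours in six parallel replicates. Darwinian fitness relative to wild type was based on the change in genotype frequencies. Genotypes required ≥ 100 starting reads, and estimates < 0.5 were set to 0.5.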

Variant	yeast fitness
C22U C46G C49G A57G	≤ 0.5
G23A C55U G58A	≤ 0.5
C22U C34G G48C	≤ 0.5
C22U U47C G52A	≤ 0.5
G23A C31A	0.644
C22U C46A C61U	≤ 0.5
G23A C30U C66U	≤ 0.5
C22U C60U G67A	0.643
G23A C33G G63A	0.594
C22U C31G C60G	≤ 0.5
C22U C34G A36U U47C A65C	≤ 0.5
G23A G25C C46G G48A C66A	≤ 0.5
C22U C33G C55G	0.537
C22U G41A G50A C55G	≤ 0.5
C22U U54G A65G G68U A70C	≤ 0.5
G23A C24G	≤ 0.5
G23A C29G G68C	≤ 0.5
G23A C27U A45U	0.668
C22U C62U	0.867
C22U C62G	0.778
C22U C62A	0.856

Variant	yeast fitness
C22U C33U A42U G52C A57C A65C	≤ 0.5
G23A A42C C60U C61G	≤ 0.5
G23A C27A A57U	0.634
G23A C33G U35G C60A C62U	≤ 0.5
C22U G41A	0.706
G23A A36G	0.668
C22U C46G C49A G56A C60A A70C	0.534
G23A A36G C55G	0.578
C22U G51C C61G	0.556
C22U C55G C62A	≤ 0.5
G23A A57C A65U	≤ 0.5
G23A G38A G41C G50C C55G	0.696
G23A C27U C29U G39A G58A A65C	≤ 0.5
G23A C34U A43U G44C	≤ 0.5
G23A C30A A37G C66U	0.539
C22U C30U U47C U54A	≤ 0.5
G23A G25A A40U C61U	≤ 0.5
G23A G38C	0.599
G23A G38A	0.643
G23A C30U C33A G41C A42U	0.555
C22U U54A C55U G63A	0.54

Variant	yeast fitness
G23A C33U C34U A40U	≤ 0.5
G23A A36U G39C	0.518
G23A A70C	0.74
G23A C31U G56U A65U G68C	≤ 0.5
C22U G23C U26C C30A	0.507
G23A C34G	0.582
G23A C30U U53A	≤ 0.5
G23A C29U A45U	0.967
C22U G52A C55A	0.579
C22U G50A G56A	0.793
C22U U26C G63U	≤ 0.5
G23A C29A G68A	≤ 0.5
C22U G41A A65C	≤ 0.5
G23A C30A C46G	0.706
C22U U35C C49U C66U	0.586
G23A C60A	≤ 0.5
C22U G41A A69C	≤ 0.5
C22U G52A C55A C66U	0.526
G23A C33G U54A G56C	≤ 0.5
G23A C33A C34G	≤ 0.5
C22U C46U G51C	≤ 0.5

Variant	yeast fitness
G23A C33G G50A	0.53
G23A C60G G67A	≤ 0.5
G23A C49A U59C C62U A65U	≤ 0.5
C22U U35A G52A	≤ 0.5
G23A G41C	0.803
C22U C55A A65G C66U	0.585
C22U G67A	0.78
C22U G67U	0.808
G23A C33G A43G A69C	≤ 0.5
G23A C24A C31A A36G	≤ 0.5
C22U C31G U53A	≤ 0.5
C22U G23A C46U	≤ 0.5
C22U C49A A69G	≤ 0.5
C22U C31G C33A G38A U47A	≤ 0.5
G23A C31U C33G	0.523
C22U G44C A70U	0.711
G23A C30G G67A	0.726
G23A C46G	0.683
C22U G58C C61A	≤ 0.5
G23A A42G G51A C61U	≤ 0.5
G23A C29G C30G C49A G56C C61U	0.702
